Experimental findings from ChEMBL document CHEMBL1177681, “Hybrid diarylbenzopyrimidine non-nucleoside reverse transcriptase inhibitors as promising new leads for improved anti-HIV-1 chemotherapy” (Bioorg Med Chem, 2010) are described below.

pEC50: −log10 of the molar value.

Data set [1] relates to Human immunodeficiency virus 1. The experiment in a line: Antiviral activity against wild type HIV1 3B infected in human MT4 cells assessed as protection against virus-induced cytopathogenicity after 4 days by MTT assay. The class given is functional, organism-based. To be noted: Human immunodeficiency virus 1, 3B, MT4, 96 h. In a few lines: (§1)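 MT-4 cells at 1 × 10⁵ cells/mL infected at multiplicity of infection 0.02, then immediately plated onto serial dilutions of compound (DMSO stocks of 50 mM or higher). After 4 days at 37 °C, viable cells counted by MTT. […] Virus stocks titrated in MT-4 cells as CCID50.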
(Protection from cytopathic effect is a common read-out in antiviral testing.)

The subject of data set [2] is Human immunodeficiency virus 2. The experiment in a line: Antiviral activity against wild type HIV2 ROD infected in human MT4 cells assessed as protection against virus-induced cytopathogenicity after 4 days by MTT assay. It counts as functional, organism-based. To be noted: Human immunodeficiency virus 2, ISOLATE ROD, MT4, 96 h. In a few lines: as §1
Data set [3] relates to Human immunodeficiency virus 1. Briefly: Antiviral activity against HIV1 with reverse transcriptase K103N, Y181C mutant infected in human MT4 cells assessed as protection against virus-induced cytopathogenicity after 4 days by MTT assay. The class given is functional, organism-based. To be noted: Human immunodeficiency virus 1, MT4, 96 h. In a few lines: (§2)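 MT-4 cells at 1 × 10⁵ cells/mL were infected with the mutant HIV-1 at a multiplicity of infection of 0.02. Virus stocks were titred in MT-4 cells as CCID₅₀. Cells were plated at once onto serial compound dilutions, with DMSO stocks at 50 mM or higher. After 4 days at 37 °C, viable cells were counted by MTT. EC₅₀ is the concentration giving 50% protection from viral cytopathicity.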

The nature of data set [4]: Cytotoxicity against human MT4 cells after 4 days by MTT assay. The class given is cell-based. In a few lines: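 Uninfected MT-4 cells were run in parallel with the antiviral plates and exposed to serial compound dilutions (DMSO stocks of 50 mM or higher) for 4 days at 37 °C. Viability was read by MTT.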
On the technique in general: Tetrazolium assays rely on reduction of a dye to a coloured formazan, in cell work by metabolically active cells.

The nature of data set [5]: Selectivity index, CC50 for human MT4 cells to EC50 for wild type HIV1 3B. It counts as toxicity, cell-based. To be noted: read-out: Ratio CC50/EC50. In a few lines: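 Selectivity index is calculated as CC50 in uninfected MT-4 cells divided by EC50 against HIV-1 IIIB. Both come from parallel 4-day MTT readings at 37 °C, with infection at multiplicity of infection 0.02.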

Data set [6] relates to Human immunodeficiency virus 1. The experiment in a line: Antiviral activity against wild type HIV1 LAI infected in human MT4 cells assessed as protection against virus-induced cytopathogenicity after 4 days by MTT assay. To be noted: Human immunodeficiency virus 1, LAI, MT4, 96 h. The class given is functional, organism-based.
Data set [7] has as its system Human immunodeficiency virus 1. Briefly: Antiviral activity against HIV1 with reverse transcriptase E138K mutant infected in human MT4 cells assessed as protection against virus-induced cytopathogenicity after 4 days by MTT assay. The class given is functional, organism-based. To be noted: Human immunodeficiency virus 1, MT4, 96 h. In a few lines: as §2
Data set [8] relates to Human immunodeficiency virus 1. The experiment in a line: Antiviral activity against HIV1 with reverse transcriptase L100I mutant infected in human MT4 cells assessed as protection against virus-induced cytopathogenicity after 4 days by MTT assay. It counts as functional, organism-based. To be noted: Human immunodeficiency virus 1, MT4, 96 h. In a few lines:
as §2

Data set [9] concerns Human immunodeficiency virus 1. The experiment in a line: Antiviral activity against HIV1 with reverse transcriptase K103N mutant infected in human MT4 cells assessed as protection against virus-induced cytopathogenicity after 4 days by MTT assay. The class given is functional, organism-based. To be noted: Human immunodeficiency virus 1, MT4, 96 h.
Data set [10] deals with Human immunodeficiency virus 1. Briefly: Antiviral activity against HIV1 with reverse transcriptase Y181C mutant infected in human MT4 cells assessed as protection against virus-induced cytopathogenicity after 4 days by MTT assay. The class given is functional, organism-based. To be noted: Human immunodeficiency virus 1, MT4, 96 h. In a few lines:
as §2

The test system of data set [11] is Human immunodeficiency virus 1. Briefly: Antiviral activity against HIV1 with reverse transcriptase Y188L mutant infected in human MT4 cells assessed as protection against virus-induced cytopathogenicity after 4 days by MTT assay. The class given is functional, organism-based. To be noted: Human immunodeficiency virus 1, MT4, 96 h. In a few lines:
as §2

Data set [12] concerns Human immunodeficiency virus 1. Briefly: Antiviral activity against HIV1 with reverse transcriptase F227L, V106A mutant infected in human MT4 cells assessed as protection against virus-induced cytopathogenicity after 4 days by MTT assay. To be noted: Human immunodeficiency virus 1, MT4, 96 h. The class given is functional, organism-based. In a few lines:
as §2

For data set [13], the system named is Human immunodeficiency virus 1. The experiment in a line: Ratio of compound EC50 to nevirapine EC50 for wild type HIV1 3B. It counts as functional.
The test system of data set [14] is Human immunodeficiency virus 1. Briefly: Ratio of compound EC50 to delavirdine EC50 for wild type HIV1 3B. The class given is functional.
The test system of data set [15] is Human immunodeficiency virus 1. Briefly: Ratio of compound EC50 to efavirenz EC50 for HIV1 with reverse transcriptase Y188L mutant. The class given is functional.

Take `Cc1cc(C#N)cc(C)c1Oc1nc(Nc2ccc(C#N)cc2)nc2ccccc12`: the pEC50 (as a rule, the negative decadic logarithm of the EC50, by convention in mol/L) in [1] is 8.74; in data set [2], 4.49; in [3] it was 7.22; in data set [6], 8.64; in data set [7], 7.96; in data set [8] it was 7.74. For the same molecule, the negative-log EC50 (pEC50) in [9] was at least 8.44; in [10] it was 7.51; in data set [11], 7.44; in data set [12], 6.97. In data set [4], it took 203000 nM to reach half-maximal cytotoxicity (CC50 at 96 h). Moreover, the selectivity ratio in data set [5] turned out to be 112000. For the same molecule, the results for the Ratio in data set [13], in data set [14] and in data set [15] were 731, 266 and 6, respectively.
